Results taken from ChEMBL document CHEMBL1128173, “Synthesis and structure-activity relationships of substituted 1,4-dihydroquinoxaline-2,3-diones: antagonists of N-methyl-D-aspartate (NMDA) receptor glycine sites and non-NMDA glutamate receptors” (J Med Chem, 1995).

Key:
[1] = target: Glutamate receptor ionotropic, AMPA (Rattus norvegicus) (UniProt P19491+P19492+P19493+P19490); experiment: Binding affinity against rat brain Non N-methyl-D-aspartate glutamate receptor glutamate site expressed in Xenopus oocyte
How it was run: (§1)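 Oocytes expressing whole rat brain poly(A)+ RNA (~50 ng injected), voltage-clamped with two electrodes 3–10 days after injection and perfused with Ringer pH 7.4. Antagonist perfused ~30 s before agonist, with washout over 1–5 min. Non-NMDA IC50 estimated from partial (three- or four-point) concentration-inhibition curves fit to a logistic equation with a slope factor. Final DMSO 0.03–0.3%.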

[2] = Selectivity for glycine site
[3] = organism: Rattus norvegicus; experiment: The compound was tested for binding affinity against Non N-methyl-D-aspartate glutamate receptor glutamate site expressed in Xenopus oocyte; how it was run: as §1
[4] = target: Glutamate receptor ionotropic, NMDA 1 (Rattus norvegicus) (UniProt P35439); experiment: The compound was tested for binding affinity against NMDA receptor glycine site in Xenopus oocyte
How it was run: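 Xenopus stage V–VI oocytes injected with ~50 ng rat whole-brain poly(A)+ RNA; two-electrode voltage clamp at −70 mV, 3–10 days post-injection, frog Ringer pH 7.4. NMDA fixed at 100 µM, glycine 1 µM; antagonist pre-applied ~30 s with glycine. Amplitude read at the slow second-phase peak; IC50 from 3–4-point inhibition curves fit with slope factor.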

Row | SMILES | Kb [1] | Selectivity [2] | Kb [3] | Kb [4]
1 | Oc1nc2cc(F)c(F)c(Cl)c2nc1O | 17.9 µM | 10 |  | 
2 | Nc1c(C(F)(F)F)cc(Cl)c2nc(O)c(O)nc12 | 63.4 µM |  |  | 
3 | Oc1nc2cc(Cl)cc(C(F)(F)F)c2nc1O | 4.67 µM | 7.6 |  | 
4 | O=[N+]([O-])c1c(Cl)c(C(F)(F)F)cc2nc(O)c(O)nc12 | 0.55 µM | 15 |  | 
5 | Oc1nc2cc(F)c(F)cc2nc1O | 21.5 µM | 4.5 |  | 
6 | Oc1nc2cc(C(F)(F)F)cc(Br)c2nc1O | 4.29 µM | 4.2 |  | 
7 | Oc1nc2cc(Cl)c(Cl)c(C(F)(F)F)c2nc1O | 2.66 µM | 14 |  | 
8 | Oc1nc2cc(F)c(F)c(F)c2nc1O | 30.4 µM | 5.4 |  | 
9 | Oc1nc2cc(F)c(C(F)(F)F)cc2nc1O | 3.78 µM | 1.5 |  | 
10 | Oc1nc2ccc(Cl)cc2nc1O | 16.4 µM | 6.3 |  | 
11 | O=[N+]([O-])c1c(Br)c(C(F)(F)F)cc2nc(O)c(O)nc12 | 0.47 µM | 17 |  | 
12 | O=[N+]([O-])c1cc2nc(O)c(O)nc2cc1Cl | 0.64 µM | 2.3 |  | 
13 | O=[N+]([O-])c1ccc2nc(O)c(O)nc2c1 | 1.67 µM | 0.7 |  | 
14 | Oc1nc2cc(Cl)c(Br)cc2nc1O | 5.7 µM | 16 |  | 
15 | Oc1nc2cc(Br)cc(Br)c2nc1O | 6.01 µM | 6.8 |  | 
16 | O=[N+]([O-])c1c(Br)c(Cl)cc2nc(O)c(O)nc12 | 0.95 µM | 120 |  | 
17 | Oc1nc2cc(C(F)(F)F)cc(Cl)c2nc1O | 3.7 µM | 7.1 |  | 
18 | Oc1nc2cc(C(F)(F)F)c(Cl)c(Cl)c2nc1O | 1.23 µM | 6.5 |  | 
19 | Oc1nc2ccccc2nc1O | 98.2 µM | 5.9 |  | 
20 | O=[N+]([O-])c1c(F)c(Br)cc2nc(O)c(O)nc12 | 1.4 µM | 35 |  | 
21 | Oc1nc2ccc(Br)cc2nc1O | 11.2 µM | 4.7 |  | 
22 | O=c1[nH]c2cc(Cl)c(Cl)c([N+](=O)[O-])c2[nH]c1=O | 1.5 µM | 254 |  | 
23 | Oc1nc2cc(Cl)c(C(F)(F)F)cc2nc1O | 2.55 µM | 9.8 |  | 
24 | O=[N+]([O-])c1cccc2nc(O)c(O)nc12 | > 100 µM | > 5.8 |  | 
25 | O=[N+]([O-])c1c(F)c(F)cc2nc(O)c(O)nc12 | 6.01 µM | 19 |  | 
26 | O=[N+]([O-])c1c(C(F)(F)F)cc(Cl)c2nc(O)c(O)nc12 | > 30 µM |  |  | 

Row | SMILES | Kb [1] | Selectivity [2] | Kb [3] | Kb [4]
27 | O=[N+]([O-])c1c(Br)c(Br)cc2nc(O)c(O)nc12 |  | 140 | 0.89 µM | 
28 | Oc1nc2cc(Cl)c(Cl)c(Br)c2nc1O | 4.11 µM | 43 |  | 
29 | O=[N+]([O-])c1c(Cl)ccc2nc(O)c(O)nc12 | 36.4 µM | 74 |  | 
30 | Nc1c(Br)c(Br)cc2nc(O)c(O)nc12 | 3.32 µM | 66 |  | 
31 | Oc1nc2cc(C(F)(F)F)cc(C(F)(F)F)c2nc1O | 2.21 µM | 4.9 |  | 
32 | O=[N+]([O-])c1c(F)c(Cl)c(F)c2nc(O)c(O)nc12 | 6.56 µM | 23 |  | 
33 | O=[N+]([O-])c1c(F)c(Cl)cc2nc(O)c(O)nc12 | 1.61 µM | 81 |  | 
34 | Nc1c(Cl)c(Cl)cc2nc(O)c(O)nc12 | 5.19 µM | 88 |  | 
35 | Oc1nc2cc(Cl)c(Cl)c(Cl)c2nc1O | 4.19 µM | 51 |  | 
36 | Oc1nc2cc(Cl)cc(Cl)c2nc1O | 9.27 µM | 13 |  | 
37 | Oc1nc2cc(F)c(Cl)cc2nc1O | 10.8 µM | 4.5 |  | 
38 | CC(=O)Nc1c(Cl)c(Cl)cc2nc(O)c(O)nc12 | 5.57 µM | 23 |  | 
39 | O=[N+]([O-])c1cc(Cl)cc2nc(O)c(O)nc12 | 8.02 µM | 16 |  | 
40 | Oc1nc2cc(Br)cc(C(F)(F)F)c2nc1O | 3.4 µM | 14 |  | 
41 | O=[N+]([O-])c1c(Br)ccc2nc(O)c(O)nc12 | 36.3 µM | 28 |  | 
42 | Oc1nc2c(F)c(F)c(F)c(F)c2nc1O | 26.6 µM | 8 |  | 
43 | O=[N+]([O-])c1cc(C(F)(F)F)cc2nc(O)c(O)nc12 | 4.13 µM | 13 |  | 
44 | Oc1nc2cc(F)cc(C(F)(F)F)c2nc1O | 16.3 µM | 4.8 |  | 
45 | O=[N+]([O-])c1c(Cl)c(Cl)c(Cl)c2nc(O)c(O)nc12 | 14.1 µM | 11 |  | 
46 | O=[N+]([O-])c1c(Cl)c(Br)cc2nc(O)c(O)nc12 | 1.24 µM | 170 |  | 
47 | Oc1nc2cc(F)c(Cl)c(F)c2nc1O | 13.2 µM | 7.3 |  | 
48 | Oc1nc2cc(Br)c(C(F)(F)F)cc2nc1O | 1.49 µM | 5.7 |  | 
49 | Oc1nc2cc(Cl)c(Cl)cc2nc1O | 4.81 µM | 13 |  | 
50 | O=[N+]([O-])c1c(Cl)cc2nc(O)c(O)nc2c1[N+](=O)[O-] |  | 24 | 0.99 µM | 0.042 µM
51 | O=[N+]([O-])c1c(Br)c(F)cc2nc(O)c(O)nc12 | 3.45 µM | 35 |  | 
52 | Oc1nc2cc(Br)c(Br)cc2nc1O | 4.05 µM | 19 |  | 
